According to ChEMBL document CHEMBL1139946, “1-Aryl-4,6-dihydropyrazolo[4,3-d][1]benzazepin-5(1H)-ones: a new class of antiproliferative agents with selectivity for human leukemia and breast cancer cell lines” (Eur J Med Chem, 2007):

Tests used:
MDA-MB-435 = experiment: Antitumor activity against human MDA-MB435 cells after 48 hrs by sulforhodamine B protein assay; format: functional; conditions: MDA-MB-435, 48 h
Summary of the method: (§1)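 Part of the NCI 60-cell-line screen. Compounds tested at five concentrations (10^-8 to 10^-4 M) with continuous exposure for 48 h. Cell growth read by sulforhodamine B protein assay, with percent growth from optical density of treated versus untreated control cultures. GI50 is the concentration giving 50% net growth inhibition.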

K562 = experiment: Antitumor activity against human K562 cells after 48 hrs by sulforhodamine B protein assay; format: functional; conditions: K562, 48 h; summary of the method: as §1

GI50 (MDA-MB-435): 200 nM | GI50 (K562): 100 nM
Compound: COc1cccc2c1C(=O)c1c(O)c3c(c(O)c1C2=O)C[C@@](O)(C(=O)CO)C[C@@H]3O[C@H]1C[C@H](N)[C@H](O)[C@H](C)O1 [DOXORUBICIN]
